IDH1 R132H inh = inhibitors of IDH1 R132H reductase, primary screen, biochemical, plate reader, single point; Isocitrate dehydrogenase [NADP] cytoplasmic (Homo sapiens), O75874; 0.18% of 70,000 active; AID 624101, 2012; diaphorase/resazurin fluorescence, 60 min; inhibition, % at 10 µM; in the data active = inhibition above about 34%; inconclusive = no clear call, values can overlap the other calls; inactive = below about 11%;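 note: 0% = DMSO and 100% = no enzyme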
Target sequence (O75874 whole entry R132H): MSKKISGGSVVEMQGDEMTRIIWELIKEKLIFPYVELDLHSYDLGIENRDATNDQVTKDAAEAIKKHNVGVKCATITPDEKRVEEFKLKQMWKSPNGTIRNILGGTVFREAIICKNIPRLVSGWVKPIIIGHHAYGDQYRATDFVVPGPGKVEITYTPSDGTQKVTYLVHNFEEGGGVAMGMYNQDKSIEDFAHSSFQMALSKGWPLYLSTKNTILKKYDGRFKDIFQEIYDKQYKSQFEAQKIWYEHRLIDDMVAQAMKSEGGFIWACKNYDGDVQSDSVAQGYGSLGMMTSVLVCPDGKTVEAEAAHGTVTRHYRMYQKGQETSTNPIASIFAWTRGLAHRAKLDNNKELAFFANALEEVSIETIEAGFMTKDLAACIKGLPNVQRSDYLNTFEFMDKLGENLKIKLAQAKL
Pf Dd2 growth = P. falciparum Dd2 growth inhibitors, primary screen, SYBR Green fluorescence, single dose replicates. 2.3% of 94,000 active. 72 h; active compounds read low. activity change, % at 10 µM; in the data active = activity change below about -80%; inconclusive = no clear call, values can overlap the other calls
KDM4C inh = inhibitors of GASC-1 (KDM4C) histone demethylase, primary screen, biochemical, single concentration HTS; Lysine-specific demethylase 4C (Homo sapiens), Q9H3R0; inhibition, % at 12.5 µM; AID 720574, 2013; 0.15% of 96,000 active; GST-KDM4C 2-372, H3K9me3 peptide, LANCE TR-FRET;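 active = mean replicate inhibition above about 25%, with at least 55% of replicates also reaching it, limit read from the data, passing the limit was not always enough; inconclusive = only one of those two conditions met; inactive = neither condition met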
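System: N-terminal GST-fused human GASC-1 (KDM4C) fragment, residues 2-372 / Amount: 10 nM GST-KDM4C in enzyme reaction / Also added: H3K9me3 peptide with Fe(II)/2OG / Times: 30 min demethylation and 1 h detection at room temperature / Signal: LANCE TR-FRET / Read-out basis: Fall in 671/618 emission ratio as inhibition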
T cruzi growth-1 = T. cruzi intracellular proliferation inhibitors, primary screen, cell-based, beta-gal Tulahuen parasites, NIH3T3 host, luminescence; T. cruzi beta-gal in NIH3T3, GalScreen luminescence, 90 h; inhibition, % at 8.34 µM; 5.9% of 77,000 active; AID 624255, 2012;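 active = mean inhibition above about 93%, with at least 55% of replicates each passing it, limit read from the data, passing the limit was not always enough; inconclusive = only one of those two conditions holds; inactive = neither condition holds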
T cruzi growth-2 = T. cruzi intracellular proliferation inhibitors, confirmation, cell-based, NIH3T3 host, beta-gal parasite, luminescence, cherry-pick; shares compounds with T cruzi growth-1; T. cruzi beta-gal in NIH3T3, GalScreen luminescence, 90 h; inhibition, % at 8.35 µM; 72% of 5,600 active; AID 651739, 2012;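 active = mean replicate inhibition above about 95% and at least 55% of replicates individually reaching it, limit read from the data; inconclusive = only one of the two criteria is met; inactive = neither criterion is met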
T cruzi growth-3 = inhibitors of intracellular T. cruzi replication, confirmation, NIH3T3 host cells, beta-gal parasites, cherry-pick, set 2. shares compounds with T cruzi growth-1. T. cruzi beta-gal in NIH3T3, GalScreen luminescence, 90 h. inhibition, % at 2.09 µM. 21% of 5,600 active;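 active = mean inhibition above about 95%, with at least 55% of replicates also reaching it, limit read from the data; inconclusive = meets just one of the two conditions; inactive = meets neither condition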;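 note: plate controls were neutral control median for no effect and positive control median for full effect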
NIH3T3 tox = cytotoxicity in mouse NIH/3T3 fibroblasts, confirmation, cytotoxicity control for T. cruzi proliferation inhibitor project, cell-based, cherry-pick, single point; cytotoxicity (signal decrease), % at 8.35 µM; 14% of 5,600 active; NIH/3T3 viability, CellTiter-Glo ATP luminescence, 90 h; AID 651742, 2012; shares compounds with T cruzi growth-1;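 active = mean signal decrease across replicates above about 35% based on untreated-well scatter, with enough replicates individually passing, limit read from the data; inconclusive = no rule stated though some were filed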;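 note: 0% = median of neutral control wells and 100% = median of positive control wells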
3T3 cytotox 2 = NIH/3T3 fibroblast cytotoxicity, confirmation, cytotoxicity control, cell-based, cherry-pick, single point, set 2. AID 651744, 2012. shares compounds with T cruzi growth-1. 56% of 5,600 active. NIH/3T3 viability, CellTiter-Glo ATP luminescence, 90 h. inhibition, % at 24.9 µM;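 active = mean loss of cell viability signal at or above a set limit, and enough replicates individually reaching it; inconclusive = meets only the mean limit or only the replicate share; inactive = meets neither condition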;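 note: 0% = median of neutral control wells and 100% = median of positive control wells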
Numbers without * were called inactive; ? = inconclusive; nt = not tested or not shown. Shown are actives, neighbours in structure and some others; about 5.9% of the full set was active somewhere.

SMILES	IDH1 R132H inh	Pf Dd2 growth	KDM4C inh	T cruzi growth-1	T cruzi growth-2	T cruzi growth-3	NIH3T3 tox	3T3 cytotox 2
C/C=C/c1ccc([C@H]2[C@@H](CNC(=O)C3CC3)N(C(=O)NCCC)[C@H]2CO)cc1	nt	-10.7	-3.3	96.8*	69.0	43.9	-20.5	-20.9
O=C(C[C@H]1CC[C@@H]2[C@H](COC[C@H](O)CN2Cc2ccccc2)O1)N[C@@H]1CCN(Cc2ccccc2)C1	nt	-36.5	3.9	78.2	nt	nt	nt	nt
C[C@@H]1CN([C@@H](C)CO)C(=O)c2cc(NS(=O)(=O)c3cccs3)ccc2O[C@@H](C)CCCCO[C@@H]1CN(C)Cc1ccc(C(F)(F)F)cc1	0.7	-66.6	-0.2	?	101.9*	118.1*	-24.1	63.4*
CN(C)CC(=O)N1CCCCN2[C@H](C1)[C@@H](c1ccc(/C=C/c3ccccc3)cc1)[C@@H]2CO	nt	-2.3	0.7	-45.7	nt	nt	nt	nt
CN(C)CC(=O)N1CCCCN2[C@@H](CO)[C@H](c3ccc(/C=C/c4ccccc4)cc3)[C@@H]2C1	nt	-63.5	-0.8	97.3*	?	102.3*	117.3*	102.2*
OC[C@H]1[C@H](c2ccc(/C=C/c3ccccc3)cc2)[C@@H]2CN(Cc3ccncc3)CCCCN12	nt	-62.2	4.4	?	109.6*	51.3	?	103.9*
C[C@@H]1CN([C@H](C)CO)S(=O)(=O)c2ccc(C#CCN(C)C)cc2O[C@H]1CN(C)CC1CCCC1	-0.4	-76.7	1.7	103.8*	106.8*	69.3	10.5	104.4*
COc1cccc(CN2CCCCN3[C@@H](CO)[C@@H](c4ccc(C#Cc5cccnc5)cc4)[C@@H]3C2)c1	nt	-73.2	-0.2	118.5*	104.1*	?	27.1	104.3*
C[C@@H]1CCCCO[C@@H](CN(C)C(=O)NC2CCCCC2)[C@@H](C)CN([C@H](C)CO)C(=O)c2cc(N(C)C)ccc2O1	nt	4.8	18.5	-13.9	nt	nt	nt	nt
C[C@@H]1CCCCO[C@H](CN(C)C(=O)Nc2cccc3ccccc23)[C@H](C)CN([C@@H](C)CO)C(=O)c2cc(NC(=O)C3CCCCC3)ccc2O1	nt	-73.0	-8.2	78.2	nt	nt	nt	nt
CC(C)NC(=O)Nc1cccc2c1O[C@H](CN(C)C)[C@@H](C)CN([C@@H](C)CO)C2=O	-2.1	-0.8	-1.6	0.9	nt	nt	nt	nt
O=C(Nc1ccc(F)cc1)N1CC(=O)N2[C@H](C1)[C@H](c1ccc(-c3ccc(F)cc3)cc1)[C@@H]2CO	nt	-39.5	1.9	nt	nt	nt	nt	nt
Cc1noc(C)c1S(=O)(=O)N(C)C[C@@H]1OCCCC[C@@H](C)Oc2ccc(NS(=O)(=O)c3ccc(Cl)cc3)cc2C(=O)N([C@@H](C)CO)C[C@H]1C	1.0	14.6	0.0	63.3	nt	nt	nt	nt
CC(C)(C)C(=O)OCOC(=O)[C@@H]1N2C(=O)[C@@H](N=CN3CCCCCC3)[C@H]2SC1(C)C	-1.1	nt	nt	nt	nt	nt	nt	nt
O=C(Nc1cc(F)ccc1F)N1CCCCN2[C@H](CO)[C@@H](c3ccc(-c4cncnc4)cc3)[C@@H]2C1	nt	-14.4	-1.9	112.0*	11.6	4.6	-12.8	-5.6
CC(C)NC(=O)N(C)C[C@H]1Oc2cc(C#Cc3ccc(F)cc3)ccc2S(=O)(=O)N([C@@H](C)CO)C[C@@H]1C	7.3	-46.3	-2.9	83.9	nt	nt	nt	nt
CN(C)c1ccc2c(c1)[C@H]1C[C@H](CC(=O)NCc3ccc(Oc4ccccc4)cc3)O[C@@H](CO)[C@H]1O2	-2.1	-38.9	0.4	131.9*	107.0*	105.0*	-3.1	?
CCCN1C[C@H](C)[C@@H](OC)CN(C)C(=O)c2ccc(NC(=O)Nc3cccc(F)c3)cc2OC[C@H]1C	0.6	-52.5	1.1	-61.6	nt	nt	nt	nt
CC(C)C#Cc1ccc([C@@H]2[C@@H](CO)N3CCCCN(CC4CC4)C[C@@H]23)cc1	nt	4.2	0.1	?	95.0*	72.7	?	105.8*
CCC(=O)N1CC2(C1)[C@H](c1ccccc1)[C@H](CO)N2CC1CCCC1	nt	-3.3	1.5	nt	nt	nt	nt	nt
CC(C)NC(=O)Nc1ccc2c(c1)C(=O)N([C@H](C)CO)C[C@@H](C)[C@@H](CN(C)S(=O)(=O)c1ccc(Cl)cc1)OCCCC[C@@H](C)O2	0.9	-65.0	0.0	98.0*	96.0*	13.2	3.4	24.0*
COc1ccccc1S(=O)(=O)N(C)C[C@@H]1OCc2ccccc2-c2c(n(C)c3ccccc23)C(=O)N([C@@H](C)CO)C[C@H]1C	nt	-62.1	-2.6	20.0	nt	nt	nt	nt
C/C=C/c1ccc([C@@H]2[C@@H](CO)N3CCCCN(S(=O)(=O)c4cccc(C)c4)C[C@H]23)cc1	nt	-39.8	-1.0	?	108.1*	83.6	27.8	102.9*
CCCNC(=O)N(C)C[C@@H]1Oc2ncc(-c3ccc(F)cc3)cc2C(=O)N([C@@H](C)CO)C[C@H]1C	-0.4	14.0	-1.3	nt	nt	nt	nt	nt
O=C(C[C@H]1CC[C@@H]2[C@H](COC[C@H](O)CN2CCc2ccccc2)O1)NCc1ccc(Oc2ccccc2)cc1	nt	-8.1	1.0	102.7*	101.7*	94.8	-0.4	106.6*
CN1c2ccc(-c3cccc(C#N)c3)cc2[C@H]2[C@H](CCN2S(=O)(=O)c2ccc(F)cc2)[C@@H]1CO	nt	8.8	-0.7	96.0*	102.4*	47.8	18.0	13.3
OC[C@@H]1[C@H](c2ccc(-c3cccnc3)cc2)[C@@H]2CN(CC3CC3)CCCCN12	nt	-71.8	0.0	104.3*	66.6	16.6	0.5	-9.2
CC(C)CC#Cc1ccc2c(c1)O[C@H](CN(C)C(=O)C1CC1)[C@H](C)CN([C@H](C)CO)S2(=O)=O	nt	-37.6	1.3	80.8	nt	nt	nt	nt
C[C@@H]1CN([C@@H](C)CO)S(=O)(=O)c2ccc(C#C[C@@H](C)O)cc2O[C@@H]1CN(C)Cc1ccncc1	nt	-17.2	-2.1	56.6	nt	nt	nt	nt
COc1ccc(S(=O)(=O)N2CCCCN3[C@H](C2)[C@H](c2ccc(C#CC(C)C)cc2)[C@@H]3CO)cc1	nt	-23.8	-0.7	117.8*	107.4*	105.3*	1.1	69.2*

Screening data deposited in PubChem BioAssay by Broad Institute.
